Measurements reported in ChEMBL document CHEMBL1629660, “Pharmacodynamics of tigecycline against phenotypically diverse Staphylococcus aureus isolates in a murine thigh model” (Antimicrob Agents Chemother, 2009).
In brackets after ≈: the same amount, converted by molar mass.

Assays:
[1] = Elimination half life in neutropenic ICR mouse infected with methicillin-sensitive Staphylococcus aureus ATCC 29213 at 6.25 mg/kg, sc by HPLC; type: ADME, organism-based; design: dose 6.25 mg/kg, route subcutaneous; details: in vivo, read-out: beta t1/2 (converted)
How it was run: (§1)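 Neutropenic female ICR mice (cyclophosphamide 150 and 100 mg/kg ip, 4 days and 1 day before inoculation), both thighs inoculated im with ~10^7 CFU/ml of ATCC 29213. Single sc doses of 50, 25, 12.5 or 6.25 mg/kg. Cardiac blood taken from groups of six at 8–12 times over 0.5–24 h. Serum measured by HPLC (linear 0.05–5 µg/ml). Two-compartment fit by nonlinear least squares; AUC by trapezoidal rule.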

[2] = Protein binding in methicillin-sensitive Staphylococcus aureus ATCC 29213-infected neutropenic ICR mouse serum at 12 µg/ml by HPLC; details: read-out: PB (converted)
[3] = r2 for fAUC/MIC in community acquired methicillin-resistant Staphylococcus aureus isolate 147-infected neutropenic ICR mouse
[4] = fAUC/MIC in methicillin-sensitive Staphylococcus aureus ATCC 29213-infected neutropenic ICR mouse at 80% effective exposure index; type: functional
How it was run: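 fT>MIC, fCmax/MIC and fAUC/MIC were built from the serum pharmacokinetics, protein binding, modal broth-microdilution MIC (triplicate, CLSI) and 24-h thigh CFU change. Each index was fit to a sigmoidal Emax model. EI50, EI80 and stasis exposures were taken from each isolate's curve.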

[5] = r2 for fT>MIC in community acquired methicillin-resistant Staphylococcus aureus isolate 144-infected neutropenic ICR mouse
Staphylococcus aureus [6] = assay: Antimicrobial activity against Community-acquired methicillin-resistant Staphylococcus aureus isolate 156 by broth microdilution method; type: functional
How it was run: (§2)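 Tigecycline MIC by CLSI broth microdilution, run in triplicate; modal MIC reported. Isolates stored at –80°C in double-strength skim milk and subcultured twice on Trypticase soy agar with 5% sheep blood before use.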

[7] = Tmax in neutropenic ICR mouse infected with Staphylococcus aureus ATCC 29213 at 50 mg/kg, sc by HPLC; type: ADME, organism-based; design: dose 50 mg/kg, route subcutaneous; details: in vivo; how it was run: as §1
[8] = r2 for fAUC/MIC in methicillin-sensitive Staphylococcus aureus ATCC 25923-infected neutropenic ICR mouse
[9] = r2 of fAUC/MIC in hospital-acquired methicillin-resistant Staphylococcus aureus isolate 56-infected neutropenic ICR mouse
Staphylococcus aureus [10] = assay: Antimicrobial activity against community acquired methicillin-resistant Staphylococcus aureus isolate 147 infected in neutropenic ICR mouse assessed as change in bacterial load after 24 hrs; type: functional
How it was run: (§3)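 Female ICR mice (~25 g) made neutropenic with cyclophosphamide 150 and 100 mg/kg ip, 4 and 1 days before infection. Each thigh inoculated im with 0.1 ml of ~10^7 CFU/ml from an overnight subculture. Tigecycline sc (0.2 ml) given 2 h later as single or multiple doses of 1.56–50 mg/kg, 1.56–400 mg/kg/day, 3 mice/group. Saline-injected controls. Thighs harvested at 24 h, homogenized in saline, plated on blood agar; log10 CFU change vs 0-h controls.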

Staphylococcus aureus [11] = assay: Antimicrobial activity against methicillin-sensitive Staphylococcus aureus ATCC 29213 infected in neutropenic ICR mouse assessed as change in bacterial load after 24 hrs; type: functional
How it was run: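 Neutropenic ICR mice had both thighs inoculated with ~10^7 CFU/ml; dosing began 2 h later. Groups of three received 1.56–400 mg/kg/day sc as single or divided doses, with saline-dosed controls. Thighs were homogenized and plated on blood agar at 24 h. Read-out was the log10 CFU/ml change relative to 0-h controls.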

[12] = Tmax in neutropenic ICR mouse infected with Staphylococcus aureus ATCC 29213 at 25 mg/kg, sc by HPLC; type: ADME, organism-based; design: dose 25 mg/kg, route subcutaneous; details: in vivo; how it was run: as §1
[13] = Tmax in neutropenic ICR mouse infected with Staphylococcus aureus ATCC 29213 at 6.25 mg/kg, sc by HPLC; type: ADME, organism-based; design: dose 6.25 mg/kg, route subcutaneous; details: in vivo; how it was run: as §1
[14] = fAUC/MIC in community acquired methicillin-resistant Staphylococcus aureus isolate 156-infected neutropenic ICR mouse at 50% effective exposure index; type: functional
How it was run: (§4)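 Single-dose serum PK in infected neutropenic mice (sc 6.25–50 mg/kg; HPLC; two-compartment fit; AUC by trapezoidal rule; lower doses simulated). Free fraction from ultrafiltration of spiked mouse serum, in triplicate. Free exposures divided by modal MIC and plotted against 24-h log10 CFU change with a sigmoidal Emax model; EI50, EI80 and stasis values read from the fitted curves.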

[15] = Cmax in neutropenic ICR mouse infected with Staphylococcus aureus ATCC 29213 at 25 mg/kg, sc by HPLC; type: ADME, organism-based; design: dose 25 mg/kg, route subcutaneous; details: in vivo; how it was run: as §1
[16] = r2 of fT>MIC in methicillin-sensitive Staphylococcus aureus ATCC 25923-infected neutropenic ICR mouse
Staphylococcus aureus [17] = assay: Antimicrobial activity against community acquired methicillin-resistant Staphylococcus aureus isolate 156 infected in immunocompetent ICR mouse assessed as reduction in bacterial load at […] after 24 hrs; type: functional
How it was run: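 Non-neutropenic ICR mice (no cyclophosphamide). Each thigh inoculated im with 0.1 ml of ~10^8 CFU/ml. Tigecycline given sc once daily at 1.56, 3.13, 6.25 or 12.5 mg/kg starting 2 h post-infection, 3 mice/group. Thighs harvested at 24 h, homogenized, plated on blood agar; log10 CFU change vs 0-h controls.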

[18] = Cmax in neutropenic ICR mouse infected with Staphylococcus aureus ATCC 29213 at 12.5 mg/kg, sc by HPLC; type: ADME, organism-based; design: dose 12.5 mg/kg, route subcutaneous; details: in vivo; how it was run: as §1
Staphylococcus aureus [19] = assay: Antimicrobial activity against methicillin-sensitive Staphylococcus aureus ATCC 25923 infected in neutropenic ICR mouse assessed as change in bacterial load after 24 hrs; type: functional; how it was run: as §3
[20] = Elimination half life in neutropenic ICR mouse infected with methicillin-sensitive Staphylococcus aureus ATCC 29213 at 12.5 mg/kg, sc by HPLC; type: ADME, organism-based; design: dose 12.5 mg/kg, route subcutaneous; details: in vivo, read-out: beta t1/2 (converted); how it was run: as §1
[21] = fAUC/MIC in community acquired methicillin-resistant Staphylococcus aureus isolate 144-infected neutropenic ICR mouse at 80% effective exposure index; type: functional; how it was run: as §4
[22] = r2 for fAUC/MIC in community acquired methicillin-resistant Staphylococcus aureus isolate 144-infected neutropenic ICR mouse
[23] = fAUC/MIC in community acquired methicillin-resistant Staphylococcus aureus isolate 156 infected-immunocompetent ICR mouse at […], sc QD; type: functional
Staphylococcus aureus [24] = assay: Antimicrobial activity against Hospital-acquired methicillin-resistant Staphylococcus aureus isolate 56 by broth microdilution method; type: functional; how it was run: as §2
[25] = fAUC/MIC in community acquired methicillin-resistant Staphylococcus aureus isolate 144-infected neutropenic ICR mouse at 50% effective exposure index; type: functional; how it was run: as §4
[26] = AUC (0 to 24 hrs) in neutropenic ICR mouse infected with Staphylococcus aureus ATCC 29213 at 6.25 mg/kg, sc by HPLC; type: ADME, organism-based; design: time < 24 hr, dose 6.25 mg/kg, route subcutaneous; details: plasma; how it was run: as §1
[27] = AUC (0 to 24 hrs) in neutropenic ICR mouse infected with Staphylococcus aureus ATCC 29213 at 50 mg/kg, sc by HPLC; type: ADME, organism-based; design: time < 24 hr, dose 50 mg/kg, route subcutaneous; details: plasma; how it was run: as §1

**Q.** For `CN(C)c1cc(NC(=O)CNC(C)(C)C)c(O)c2c1C[C@H]1C[C@H]3[C@H](N(C)C)C(O)=C(C(N)=O)C(=O)[C@@]3(O)C(O)=C1C2=O` [TIGECYCLINE], which half-life [1] is on record?
**A.** 632 min

**Q.** And the fraction unbound [2]?
**A.** 0.08

**Q.** And the r2 [3]?
**A.** 0.966

**Q.** What about the fAUC/MIC [4] of the same compound?
**A.** 4.1

**Q.** What about the r2 [5] of the same compound?
**A.** 0.552%

**Q.** What about the MIC (Staphylococcus aureus [6]) of the same compound?
**A.** 0.125 µg/mL (≈ 0.213 µM)

**Q.** And the Tmax [7]?
**A.** 44.4 min

**Q.** And the r2 [8]?
**A.** 0.877

**Q.** What about the r2 [9] of the same compound?
**A.** 0.957

**Q.** And the log10CFU/ml (Staphylococcus aureus [10])?
**A.** 1.8

**Q.** And the log10CFU/ml (Staphylococcus aureus [11])?
**A.** 2.3

**Q.** And the Tmax [12]?
**A.** 31.8 min

**Q.** What about the Tmax [13] of the same compound?
**A.** 4.8 min

**Q.** What about the fAUC/MIC [14] of the same compound?
**A.** 5.1

**Q.** What about the Cmax [15] of the same compound?
**A.** 5330 ng/mL

**Q.** What about the r2 [16] of the same compound?
**A.** 0.872%

**Q.** And the log10cfu (Staphylococcus aureus [17])?
**A.** 1.9

**Q.** And the Cmax [18]?
**A.** 2380 ng/mL

**Q.** What about the log10CFU/ml (Staphylococcus aureus [19]) of the same compound?
**A.** 1.4

**Q.** And the half-life [20]?
**A.** 603 min

**Q.** And the fAUC/MIC [21]?
**A.** 3.2

**Q.** What about the r2 [22] of the same compound?
**A.** 0.954

**Q.** And the fAUC/MIC [23]?
**A.** 3.6

**Q.** What about the MIC (Staphylococcus aureus [24]) of the same compound?
**A.** 0.5 µg/mL (≈ 0.854 µM)

**Q.** And the fAUC/MIC [25]?
**A.** 2.2

**Q.** And the AUC(0-t) at 24 h [26]?
**A.** 4800 ng·h/mL

**Q.** What about the AUC(0-t) at 24 h [27] of the same compound?
**A.** 49200 ng·h/mL
